Assay results published in article PMC11094580 (EFSA Journal, 2024).
Converted amounts (≈) assume the structure as drawn. “Also recorded” adds a separate entry of the source. Like-named read-outs stand apart in the source and are kept apart here.

Legend:
[1] = Solubility of naringenin in various solvents; assay type: physicochemical; conditions: for Naringenin concentration (solubility): 25°C
[2] = system: Salmonella typhimurium (TA98, TA100, TA102, TA1535, TA1537) and E. coli WP2uvrA; assay: Bacterial reverse mutation assay; assay type: cell-based; conditions: for concentration with reduction in growth of bacterial background lawns: plate incorporation; for concentration with reduction of bacterial background lawns: pre-incubation
[3] = system: Wistar rats; assay: In vivo comet assay in liver and duodenum; set-up: species or system rat; conditions: 500, 1000, 2000 mg/kg bw per day, Wistar rats, M, gavage
[4] = system: Wistar rats; assay: 28-day dose range-finding oral toxicity study in Wistar rats; assay type: in vivo, rat
Procedure, shortened: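 Test compound given by gavage at 1000 to 5000 mg/kg bw per day; haematology, clinical chemistry and organ weights, including uterus weight, were recorded.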

[5] = system: Sprague Dawley rats; assay: Extended one-generation reproductive toxicity; assay type: in vivo, rat
[6] = cited from earlier work
[7] = ref Kanaze et al. (2007), cited from earlier work
[8] = ref Gardana et al. (2007), cited from earlier work
[9] = ref Ma et al. (2006), cited from earlier work
[10] = system: human faecal slurries; conditions: 50 μmol incubated, ref Pereira‐Caro et al. (2015), cited from earlier work
[11] = system: Lactobacillus rhamnosus subsp. Rhamnosus NCTC 10302; conditions: 25 μg/mL, cultures of L. rhamnosus; ref Pereira‐Caro et al. (2016); cited from earlier work
[12] = system: Bifidobacterium longum R0175; conditions: 25 μg/mL, cultures of B. longum; ref Pereira‐Caro et al. (2016); cited from earlier work
[13] = system: Clostridium orbiscindens; conditions: ref Schoefer et al. (2003); cited from earlier work
[14] = system: CYP2C9; conditions: ref Lu et al. (2011); cited from earlier work
[15] = system: CYP2B6; conditions: concentrations up to 10 μM; ref Lu et al. (2011); cited from earlier work
[16] = system: CYP2D6; conditions: concentrations up to 10 μM; ref Lu et al. (2011); cited from earlier work
[17] = target: simvastatin metabolism in rat liver microsomes; conditions: ref Ubeaud et al. (1999); cited from earlier work
[18] = system: felodipine metabolism in human liver microsomes; conditions: substrate felodipine; ref Fasinu et al. (2013), Ho et al. (2001); cited from earlier work
[19] = system: Mice (strain not specified); conditions: Gavage, M, 3/group; ref Ortiz‐Andrade et al. (2008); cited from earlier work
[20] = system: Wistar rats; conditions: Gavage, M, 3/group; ref Ortiz‐Andrade et al. (2008); cited from earlier work
[21] = system: Wistar rats; conditions: 50 mg/kg bw per day, 4 weeks; ref Motawi et al. (2014); cited from earlier work
[22] = F1 C1A females, high‐dose group

## O=C1CC(c2ccc(O)cc2)Oc2cc(O)cc(O)c21 (centres unmarked) [naringenin, 4H‐1‐Benzopyran‐4‐one, 2,3‐dihydro‐5,7‐dihydroxy‐2‐(4‐hydroxyphenyl)‐]
[1]; 80% ethanol, 25 °C, organic solvent or mixture
  solubility: ~60 mg/mL (≈ 220 mM)
[1]; 95% ethanol
  Solubility in ethanol: Soluble
[1]; Ethanol
  Naringenin concentration (solubility): 10 % (w/w)
[1]; Ethanol, 80%
  Naringenin concentration (solubility): 5 % (w/w)
[1]; Propylene glycol
  Naringenin concentration (solubility): 2.5 % (w/w)
[1]; ethanol, 25 °C, organic solvent or mixture
  solubility: ~125 mg/mL (≈ 459 mM)
[1]; in water
  solubility: Almost insoluble
[1]; other solvents
  Solubility in other: Soluble in ether and benzene
[1]; propylene glycol, 25 °C, organic solvent or mixture
  solubility: ~25 mg/mL (≈ 91.8 mM)
[1]; water, 25 °C
  solubility: 0.05 mg/mL (≈ 0.184 mM)
[2]; Experiment 1: 1.5–5000 μg/plate (+/− S9, plate incorporation)
  Result: Negative
[2]; Experiment 2: 1.5–5000 μg/plate (+/− S9, pre‐incubation)
  Result: Negative
[2]; TA102, 50 μg/plate, absence of S9‐mix
  frequency of revertant colonies: 262 ± 23.8
[2]; TA1537, +/− S9
  concentration with reduction in growth of bacterial background lawns: ≥ 1500 μg/plate
[2]; all bacterial strains, +/− S9
  concentration with reduction in growth of bacterial background lawns: 5000 μg/plate
[2]; TA98 and E. coli WP2uvrA, +/− S9
  concentration with reduction of bacterial background lawns: 5000 μg/plate
[2]; TA100, TA102, TA1535 and TA1537, +/− S9
  concentration with reduction of bacterial background lawns: ≥ 1500 μg/plate
[3]
  Result: Negative
[4]; gavage 28 days
  uterus weight: no effects on uterus weight
[4]; gavage, doses from 1000 to 5000 mg/kg bw per day
  Mortality: Mortality was observed at the highest dose tested
[5]; F1 C1A females
  Absolute organ weight: ↑ G3, G4 thymus; also recorded: ↑ G4 spleen and iliac lymph nodes
  Thyroid hormone levels: T4: T4: –
[5]; [22]
  increase in mean platelet count: 25%
  mean platelet count: 1138.20 × 10^3 cells/μL
[5]; F1 C1A males
  Absolute organ weight: ↓ G2 and G3 testes and iliac lymph nodes; also recorded: ↓ G4 iliac lymph nodes
  Lymphocyte typing (spleen): T helper cells (CD4+): T helper cells (CD4+): ↑ G2, G3 and G4, no dose‐related trend
  Thyroid hormone levels: T4: T4: –
  Thyroid hormone levels: TSH: TSH: –
[5]; F1 C1B females
  Absolute organ weight: ↑ G4 thymus; also recorded: ↑ G3 uterus with cervix
[5]; F1 C1B males
  Absolute organ weight: ↑ G3 thymus
[5]; F1 pups (surplus) females, PND 21
  Absolute organ weight: PND 21: ↓ G2 spleen; ↑ G3 spleen; ↓ G2 brain
[5]; F1 pups (surplus) males, PND 21
  Absolute organ weight: PND 21: ↑ G3 spleen
[5]; F1 pups, PND4, highest dose females
  reduction of anogenital distance (AGD): 4%
[5]; F1‐C1A cohort
  decreased normal sperm: ~ 1%
  increased sperm with abnormalities: 50%
[5]; F1‐C1A females, highest dose group
  increase of thymus gland weight: 24%
[5]; F1‐C1A males, high dose
  reduction of daily sperm production: 2%
[5]; F1‐C1A males, low dose
  reduction of daily sperm production: 7%
[5]; F1‐C1A males, mid dose
  decrease of absolute iliac lymph node weight: 30%
[5]; F1‐CB cohort, G3
  mean pre-coital interval: 7.6 days
[5]; F2, PND 1, males, group G4‐C1B
  change in mean pup weight: −4%
[5]; F2, PND 4, females, group G4‐C1B
  change in mean pup weight: −8%
[5]; F2, PND 14, females, group G3‐C1B
  change in mean pup weight: −5%
[5]; F2, PND 14, females, group G4‐C1B
  change in mean pup weight: −5%
[5]; P females, significant in lowest and highest exposed groups
  oestrous cycle length, increase following exposure: up to 6%
[5]; P generation, G4
  mean pre-coital interval: 8 days
[5]; P males, high‐dose group
  decrease in mean urinary pH value: 12%
  increase in mean urinary specific gravity: 1%
[5]; adults, chronic APET as flavouring substance, NOAEL 1320 mg/kg bw per day
  margin of exposure (MoE): 1590
[5]; adults, chronic combined exposure incl. other food sources
  margin of exposure (MoE): 1390
[5]; all tested dose groups, P and F1‐C1B generations
  fertility indices (pregnancy, parturition and gestation): 100%
[5]; children, acute combined exposure
  margin of exposure (MoE): 48
[5]; children, chronic APET as flavouring substance, NOAEL 1320 mg/kg bw per day
  margin of exposure (MoE): 630
[5]; children, chronic combined exposure incl. other food sources
  margin of exposure (MoE): 550
[5]; high‐dose P females
  post-implantation loss: 12.6%
[5]; mid‐dose
  NOAEL (dietary concentration): 20,000 mg/kg feed
[5]; mid‐dose, P males, pre‐cohabitation period
  NOAEL: 1320 mg/kg bw per day
[6]; 25°C, pH from 6.5 to 8.5, ref Lucas‐Abellán et al. (2019)
  increase of solubility in water upon change of pH: ~ 20 fold
[6]; from 25 to 35°C, ref Zhang et al. (2013), Lucas‐Abellán et al. (2019)
  increase of solubility in water upon increase of temperature: 2 factor
[7]; single oral 135 mg (496 μmol) capsule
  Cmax: 7.5 µM
[7]; single oral 135 mg capsule, 24 h after dosing
  cumulative urinary excretion, percentage of administered dose: 5.81 ± 0.81%
[7]; single oral 135 mg capsule
  T max (time of peak plasma level): 4 h
  peak plasma concentration (total naringenin): 7.4 µM
  time of first appearance in plasma after dosing: 20 min
[7]; single oral 135 mg capsule, listed as NAR‐A
  Half-life of elimination (plasma): T ½ ~ 2.3 h
[8]; BOJ 150 mL, 6 mg (22 μmol)
  C max (plasma naringenin): 16.4 ng/mL
[8]; BOJ 300 mL, 12 mg (44 μmol)
  C max (plasma naringenin): 34 ng/mL
[9]; 30 mg/kg bw
  C max for total naringenin: 16.9 ng/mL
  C max of unconjugated naringenin: 2.9 ng/mL
  time to C max for total naringenin (including the conjugates): 0.5 h
[9]; 90 mg/kg bw
  C max for total naringenin: 28 ng/mL
  C max of unconjugated naringenin: 3.7 ng/mL
  plasma half-life of total naringenin: 7.6 h
  time to C max for total naringenin (including the conjugates): 2 h
[9]; 270 mg/kg bw
  C max for total naringenin: 43.8 ng/mL
  C max of unconjugated naringenin: 4.4 ng/mL
  plasma half-life of total naringenin: 10.5 h
  time to C max for total naringenin (including the conjugates): 2 h
[9]; 30, 90 or 270 mg/kg bw oral gavage
  time to C max of unconjugated naringenin: ≤ 15 min
[9]; bile duct-cannulated rats
  naringenin excreted in bile: 12%
[9]
  naringenin excreted in urine: 6.25%
[10]; after 4 h of incubation
  naringenin remaining: 26 to 36 µmol
[10]; after 6 h of incubation
  naringenin remaining: 13 to 28 µmol
[10]; after 24 h of incubation
  naringenin remaining: 3 to 8 µmol
[11]
  Recovery: 83%
[12]
  Recovery: 88%
[13]
  Results: conversion by C. orbiscindens: converted 0.5 mM naringenin to 3‐(4‐hydroxyphenyl) propionic acid
[14]
  IC50: < 5 µM
[15]
  inhibition: No appreciable inhibition
[16]
  inhibition: No appreciable inhibition
[17]
  Ki: 30 µM
[18]
  IC50: 122 µM
[19]
  LD50: > 5000 mg/kg bw
[20]
  LD50: > 5000 mg/kg bw
[21]
  histopathological examination of the liver: slight inflammatory cell infiltration in the portal areas
